# Laboratory results from ChEMBL document CHEMBL2146423, “Photoresponsive 5'-cap for the reversible photoregulation of gene expression” (Bioorg Med Chem Lett, 2011).
# The source made the active and inactive calls. The rule behind the calls is not given here.
# Tests used:
# Nucleic Acid [1] = assay: Binding affinity to Aequorea victoria GFP mRNA in insect cell extract assessed as inhibition of mRNA translation at 4.8 mM irradiated with 410 nm monochromatic light for 2 mins measured after 10 hrs by fluorescence assay; assay type: nucleic-acid assay
# Outline: (§1)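 Capped GFP mRNA made by in vitro T7 transcription (37 °C, 4 h; poly(A)30 template), DNase-digested and purified, then translated in insect cell extract. Before translation the mixture was irradiated at room temperature for 2 min at 410 nm (cis to trans) or 310 nm (trans to cis). GFP read by fluorescence.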
# [2] = Thermal stability of the compound assessed as compound isomerization at 80 degC after 20 hrs; assay type: physicochemical
# Outline: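 Cis and trans isomers held at 80 °C for 20 h and checked for thermal isomerization. Isomers were generated with a 300 W xenon lamp at 25 °C, 2 cm from the source: 410 nm (103 mW/cm2) or 310 nm (81 mW/cm2), 2 min each. Isomer content measured by HPLC peak area.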
# Nucleic Acid [3] = assay: Binding affinity to Aequorea victoria GFP mRNA in insect cell extract assessed as increase in mRNA translation at 4.8 mM irradiated with 310 nm monochromatic light for 2 mins measured after 130 mins by time course fluorescence assay; assay type: nucleic-acid assay
# Outline: (§2)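 GFP mRNA capped at the 5' end during in vitro T7 transcription (37 °C, 4 h; PCR template carrying a 30-base poly(A) tail), then DNase-treated and purified. Translated in insect cell extract. Sample irradiated 2 min at 310 nm at 0 and 130 min and 2 min at 410 nm at 60 min. GFP fluorescence (ex 480 nm, em 509 nm) recorded over time, with normal-capped mRNA run alongside.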
# Nucleic Acid [4] = assay: Binding affinity to Aequorea victoria GFP mRNA in insect cell extract assessed as inhibition of mRNA translation at 4.8 mM irradiated with 310 nm monochromatic light for 2 mins measured after 10 hrs by fluorescence assay; assay type: nucleic-acid assay; outline: as §1
# Nucleic Acid [5] = assay: Binding affinity to Aequorea victoria GFP mRNA in insect cell extract assessed as increase in mRNA translation at 4.8 mM irradiated with 310 nm monochromatic light for 2 mins measured up to 60 mins by time course fluorescence assay; assay type: nucleic-acid assay; outline: as §2
# Nucleic Acid [6] = assay: Binding affinity to Aequorea victoria GFP mRNA in insect cell extract assessed as mRNA translational efficiency at 4.8 mM irradiated with 410 nm monochromatic light for 2 mins measured after 10 hrs by fluorescence assay relative to normal-capped mRNA; assay type: nucleic-acid assay; outline: as §1
# Nucleic Acid [7] = assay: Binding affinity to Aequorea victoria GFP mRNA in insect cell extract assessed as mRNA translational efficiency at 4.8 mM irradiated with 410 nm monochromatic light for 2 mins measured after 10 hrs by fluorescence assay; assay type: nucleic-acid assay; outline: as §1
Stability [2],inhibition (Nucleic Acid [4]),SMILES,also measured
Stable,,CCN(CC)CC.CCN(CC)CC.C[n+]1c(/C=C\c2ccc3c(c2)Cc2ccccc2-3)n([C@@H]2O[C@H](COP(=O)(O)OP(=O)(O)OP(=O)([O-])OC[C@H]3O[C@@H](n4cnc5c(=O)[nH]c(N)nc54)[C@H](O)[C@@H]3O)[C@@H](O)[C@H]2O)c2nc(N)[nH]c(=O)c21,inhibition (Nucleic Acid [1]): Active
Stable,Active,CCN(CC)CC.CCN(CC)CC.C[n+]1c(/C=C/c2ccc3c(c2)Cc2ccccc2-3)n([C@@H]2O[C@H](COP(=O)([O-])OP(=O)(O)OP(=O)(O)OC[C@H]3O[C@@H](n4cnc5c(=O)[nH]c(N)nc54)[C@H](O)[C@@H]3O)[C@@H](O)[C@H]2O)c2nc(N)[nH]c(=O)c21,

# Second part, the compound before the results:
SMILES,Stability [2],inhibition (Nucleic Acid [4]),also measured
CCN(CC)CC.CCN(CC)CC.C[n+]1c(/C=C/c2ccc3ccccc3c2)n([C@@H]2O[C@H](COP(=O)([O-])OP(=O)(O)OP(=O)(O)OC[C@H]3O[C@@H](n4cnc5c(=O)[nH]c(N)nc54)[C@H](O)[C@@H]3O)[C@@H](O)[C@H]2O)c2nc(N)[nH]c(=O)c21,Stable,Active,Activity (Nucleic Acid [3]): inactive; Activity (Nucleic Acid [5]): inactive
CCN(CC)CC.CCN(CC)CC.C[n+]1c(/C=C/c2ccccc2)n([C@@H]2O[C@H](COP(=O)([O-])OP(=O)(O)OP(=O)(O)OC[C@H]3O[C@@H](n4cnc5c(=O)[nH]c(N)nc54)[C@H](O)[C@@H]3O)[C@@H](O)[C@H]2O)c2nc(N)[nH]c(=O)c21,Stable,,
CCN(CC)CC.CCN(CC)CC.C[n+]1c(/C=C\c2ccccc2)n([C@@H]2O[C@H](COP(=O)([O-])OP(=O)(O)OP(=O)(O)OC[C@H]3O[C@@H](n4cnc5c(=O)[nH]c(N)nc54)[C@H](O)[C@@H]3O)[C@@H](O)[C@H]2O)c2nc(N)[nH]c(=O)c21,Stable,,fold change (FC) (Nucleic Acid [6]): 2.2
CCN(CC)CC.CCN(CC)CC.C[n+]1c(/C=C\c2ccc3ccccc3c2)n([C@@H]2O[C@H](COP(=O)(O)OP(=O)(O)OP(=O)([O-])OC[C@H]3O[C@@H](n4cnc5c(=O)[nH]c(N)nc54)[C@H](O)[C@@H]3O)[C@@H](O)[C@H]2O)c2nc(N)[nH]c(=O)c21,Stable,,Activity (Nucleic Acid [7]): Active
